Shown are actives, neighbours in structure and some others; about 3.5% of the full set was active somewhere.
RGS4 inh – human RGS4 inhibition. HEK293 M3R/RGS4 inducible, Fluo-4 calcium flux; hits give high values; triggered by carbachol at its EC20. B-score at 10 µM. 310,000 compounds, 0.45% hits. AID 463165;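 active = B-score, a plate-corrected calcium signal, over three deviations above library mean, with baseline fluorescence within five deviations of library mean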;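 note: RGS4 expression induced by doxycycline in cells with stable M3 receptor; B-score is computed from the integrated fluorescence ratio over baseline after carbachol; higher B-score means a larger calcium signal and so more RGS4 inhibition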
Target sequence (P49798 whole entry, looked up): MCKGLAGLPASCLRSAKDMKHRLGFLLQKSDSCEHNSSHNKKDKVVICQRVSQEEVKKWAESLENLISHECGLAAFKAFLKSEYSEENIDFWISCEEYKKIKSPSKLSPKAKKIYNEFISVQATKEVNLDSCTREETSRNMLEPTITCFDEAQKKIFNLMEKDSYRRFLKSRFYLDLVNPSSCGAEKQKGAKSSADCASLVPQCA
MrgX1 PAM – human MrgX1 positive allosteric modulation, primary screen | MrgX1-HEK293, Fluo-4 calcium flux, FDSS; hits give high values | B-score at 10 µM | 310,000 compounds, 0.63% hits | AID 588675;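 active = plate-corrected calcium response at least 3 library SD above typical, normal starting fluorescence, not activating the receptor alone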;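 note: compound read alongside a low EC10 to EC30 dose of BAM8-22 agonist; peak minus trough fluorescence over baseline measured at the second addition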
Target sequence (Q96LB2 whole entry, looked up): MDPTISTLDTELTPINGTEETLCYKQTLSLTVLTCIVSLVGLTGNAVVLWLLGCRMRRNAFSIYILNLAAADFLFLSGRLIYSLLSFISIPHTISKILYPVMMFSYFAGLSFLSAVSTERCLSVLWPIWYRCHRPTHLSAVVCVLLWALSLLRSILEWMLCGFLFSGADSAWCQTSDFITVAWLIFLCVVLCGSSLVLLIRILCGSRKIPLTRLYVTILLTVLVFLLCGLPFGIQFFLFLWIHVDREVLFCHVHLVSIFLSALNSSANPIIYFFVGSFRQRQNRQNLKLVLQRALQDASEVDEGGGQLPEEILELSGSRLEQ
MrgX1 ag – human MrgX1 receptor agonism, primary screen; Q96LB2; MrgX1-HEK293 cells, Fluo-4 calcium fluorescence, agonist mode; hits give high values; B-score at 10 µM; 310,000 compounds, 0.44% hits; AID 588627;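 active = calcium response B-score plate-corrected fluorescence ratio at least 3 library SD, with starting fluorescence B-score inside 5 SD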
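System – MrgX1-expressing HEK293 cells · Incubation – cells plated overnight, dye loaded 0.5 h 37 °C, 0.5 h room temperature · Technique – kinetic Fluo-4 NW fluorescence of intracellular calcium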
MrgX1 antag – antagonists of human MrgX1 receptor. Q96LB2. MRGX1-HEK293 calcium flux, Fluo-4, BAM8-22 antagonism; hits give low values. B-score at 10 µM. 310,000 compounds, 1.3% hits;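 active = calcium-response B-score plate-corrected more than 3 library SD below zero, starting fluorescence within 5 deviations, no agonist response on first addition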;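 note: peak minus trough fluorescence over baseline after final BAM8-22 challenge near maximal dose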
RGS4 act – potentiators or activators of RGS4 | HEK293 M3R/inducible RGS4, carbachol calcium flux Fluo4; hits give low values | B-score at 10 µM | 310,000 compounds, 0.92% hits | AID 463111;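 active = B-score of the integrated calcium signal more than 4 SD below the library mean, with starting fluorescence not abnormally high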;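 note: negative B-score means reduced calcium response which marks RGS4 activation or potentiation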
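Assay system: HEK293 FlpIn-TREx cells, stable M3R, doxycycline-inducible RGS4 / Probe or stimulus: carbachol, ECmax concentration / Times: overnight RGS4 induction, 30 min dye load 37 °C, 20 min compound RT / Signal: kinetic calcium fluorescence imaging with Fluo4-AM dye, 2 µM / Measure: Agonist-evoked peak-minus-minimum fluorescence over baseline, integrated ratio, B score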
Numbers without * were called inactive; i = inactive; · = no result given.

SMILES | RGS4 inh | MrgX1 PAM | MrgX1 ag | MrgX1 antag | RGS4 act
CCOCCOC(=O)C(C)Oc1ccc(Oc2nc(Cl)ccc2Cl)cc1 (configuration not stated) | i | i | i | -8.5* | i
CC(C)CN(C(=O)C1CCCO1)C1CCS(=O)(=O)C1 (configuration not stated) | i | i | i | i | i
COCc1cc(C)nc(NC2CCCCC2)c1C#N | · | i | i | i | ·
O=C(COc1ccccc1)N1CCN(c2nnc(-c3ccccc3)c3ccccc23)CC1 | i | i | i | i | i
CCCN(CC(=O)Nc1ccccc1OC)C(=O)c1cccc(S(=O)(=O)NCc2ccccc2)c1 | i | i | i | -6.1* | i
O=C(NCCCN1CCCCCC1)c1ccc2c(Cl)c3c(nc2c1)CCCC3 | i | i | i | i | i
Cc1ccc(/C([O-])=C(/C(=S)NCc2ccco2)[n+]2ccccc2)cc1 | 4.7* | i | i | i | i
NC(=O)CSc1nccn1Cc1ccc(Cl)cc1 | i | i | i | i | i
CCN1CCN(C(=O)CN2C(=O)COc3ccc(C)cc32)CC1 | i | i | i | i | i
COc1ccc(C(=O)NNC(=S)NC(=O)c2cc(-c3ccccc3)nc3ccccc23)cc1 | i | i | i | -6.8* | i
CC(=O)Nc1cc(C(=O)N(C)Cc2ccccc2)ccc1S(=O)(=O)c1ccc(C)cc1 | i | i | i | i | i
Cn1ncc(Cl)c1C(=O)N/N=C/c1ccccn1 | i | i | i | -9.3* | i
CCNc1ccc(Br)cc(C(=O)/C=C/c2ccc(Cl)cc2Cl)c1=O | i | i | i | -6.1* | i
COc1ccccc1C(C)Nc1nc(-c2cccnc2)nc2ccccc12 (configuration not stated) | i | i | i | i | -7.1*
CCOC(=O)c1c(-n2cnnn2)sc2c1CCCC2 | i | i | i | i | i
COc1ccc(OC)c(NC(=O)c2c(NC(=O)CCC(=O)O)sc3c2CCCCC3)c1 | i | 7* | i | i | i
Cc1ccc(C(=O)N2CC(C)OC(C)C2)cc1[N+](=O)[O-] (configuration not stated) | i | i | i | -5* | i
Cn1c(C(=O)Nc2ccc3c(c2)OCCO3)cc2c(=O)n(C)c3ccccc3c21 | i | i | i | i | -7.2*
CCCNC(=O)c1ccc(CN2CCc3ccccc3C2)cc1 | i | i | i | i | -7.1*
COC(=O)c1ccccc1NC(=O)CSc1nc2cccnc2n1C | i | i | i | i | i
O=C(Nc1cc(C(F)(F)F)ccc1N1CCOCC1)c1ccc(F)cc1 | i | i | i | i | i
COc1ccc(/C=C/C(=O)NC(=S)NNC(=O)c2c(-c3ccccc3)noc2C)cc1 | i | i | 29* | i | i
CCN(C(=O)CCS(=O)(=O)c1ccc2c(c1)oc(=O)n2C)c1ccc(OC)cc1 | i | i | i | i | i
N#Cc1ccc(N=c2ssnc2Cl)cc1 | i | i | 31* | i | i
Cc1ccc(N(C(=O)c2snc(C(N)=O)c2N)C(C(=O)NC2CCCC2)c2ccco2)cc1 (configuration not stated) | i | · | · | · | i
SMILES | RGS4 inh | MrgX1 PAM | MrgX1 ag | MrgX1 antag | RGS4 act
COc1ccc(CCNC(=O)CNS(=O)(=O)c2ccc(F)c(Cl)c2)cc1OC | i | i | i | i | i
COc1ccccc1CNC(=O)c1cc(C)nn1-c1ccccc1 | i | i | i | i | i
CC(C(=O)NCCCc1ccccc1)c1ccc([N+](=O)[O-])cc1 (configuration not stated) | i | i | i | i | i
Cc1cccc(OC(C)C(=O)N/N=C\c2ccncc2)c1 (configuration not stated) | i | i | i | i | i
CCCOc1ccc(/C=C/C(=O)OCC(=O)N(C)c2c(N)n(Cc3ccccc3)c(=O)[nH]c2=O)cc1OCC | i | i | i | i | i
CCN(CC)CCSc1nc2ccccc2n1Cc1ccccc1 | i | i | i | i | -9.1*
Cc1cccc(C)c1NC(=O)c1sccc1SCc1cccc(C(F)(F)F)c1 | i | i | i | -5* | i
Cc1ccccc1Nc1nc(-c2cccnc2)nc2ccccc12 | i | i | 42* | i | -7.2*
CN(Cc1cccnc1)C(=O)Cc1ccc(NS(=O)(=O)c2cccc(C(F)(F)F)c2)cc1 | i | i | i | i | i
NC(=O)Cn1cnc2c(nnn2-c2ccc(F)cc2)c1=O | i | i | i | i | i
Cc1ccc([N+](=O)[O-])c(OCCn2cnc3ccccc32)c1 | i | 10* | i | i | i
O=C1c2cccc3c([N+](=O)[O-])ccc(c23)C(=O)N1c1ccccn1 | i | i | i | i | -7.8*
Cc1ccc(-c2nc3ccccc3[nH]2)cc1NC(=O)c1ccc2c(c1)OCO2 | i | i | i | i | i
CC1CC(C)CN(C(=O)c2cc(-c3ccncc3)nc3ccccc23)C1 (configuration not stated) | i | i | i | i | i
C/C(=N\NC(=S)NCc1ccccc1)c1ccco1 | i | 8.1* | i | i | i
O=C(NN1C(=O)c2ccccc2NC1c1ccoc1)c1ccc([N+](=O)[O-])cc1 (configuration not stated) | i | i | i | -4.6* | i
COc1ccc(C(=O)C2CCCN(Cc3c(O)cccc3OC)C2)cc1OC (configuration not stated) | i | i | i | i | i
O=C(Cn1c(=O)n(-c2ccccc2)c(=O)n1CC(=O)N1CCCCC1)N1CCCCC1 | i | i | 36* | i | i
O=[N+]([O-])c1ccc(OCCCCCN2CCOCC2)cc1 | i | i | i | i | i
COCCN1C(=O)N[C@@H](c2cccs2)C(C(C)=O)=C1C | i | i | i | i | i
O=C(Nc1cccc(NC(=O)c2ccc(-c3ccc(Br)cc3)o2)c1)c1ccccc1 | i | i | i | -4.6* | i
O=C(c1ccco1)N(Cc1ccc([N+](=O)[O-])cc1)c1ccc(Cl)cc1 | i | i | i | i | i
CCN1CCN(c2ncc(C(=O)Nc3cc(Cl)c(OC)cc3OC)c3ccccc23)CC1 | i | · | · | · | -7.3*
